In brackets after ≈: the same amount, converted by molar mass. Activity calls are given as the source filed them. No cut-off for these calls is given here.
Assays:
[1] = test system: Radical scavenging activity; experiment: Antioxidant activity assessed as DPPH free radical scavenging activity relative to control; type: functional
[2] = Toxicity against brine shrimp larvae; type: organism-based; conditions: artemia, in vivo
[3] = test system: Staphylococcus aureus; experiment: Antimicrobial activity against Staphylococcus aureus ATCC 29213 by agar-dilution-streak method; type: functional
In short: (§1)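 Screened with the agar-dilution-streak method. MIC was set by broth dilution following NCCLS. Compounds were dissolved in DMSO and diluted to graded concentrations in tryptone soy broth.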

[4] = test system: Escherichia coli; experiment: Antimicrobial activity against Escherichia coli ATCC 9637 up to 500 ug/ml by agar-dilution-streak method; type: functional, organism-based
[5] = test system: Pseudomonas aeruginosa; experiment: Antimicrobial activity against Pseudomonas aeruginosa ATCC 27853 up to 500 ug/ml by agar-dilution-streak method; type: functional, organism-based; in short: as §1
[6] = test system: Candida albicans; experiment: Antimicrobial activity against Candida albicans ATCC 10231 up to 500 ug/ml by agar-dilution-streak method; type: functional, organism-based; in short: as §1
[7] = test system: Klebsiella pneumoniae; experiment: Antimicrobial activity against Klebsiella pneumoniae ATCC 10031 up to 500 ug/ml by agar-dilution-streak method; type: functional, organism-based; in short: as §1
[8] = test system: Salmonella enterica; experiment: Antimicrobial activity against Salmonella choleraesuis ATCC 14028 up to 500 ug/ml by agar-dilution-streak method; type: functional, organism-based
In short: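 Salmonella choleraesuis ATCC 14028 was tested by the agar-dilution-streak method, alongside S. aureus ATCC 29213, P. aeruginosa ATCC 27853, C. albicans ATCC 10231 and K. pneumoniae ATCC 10031. Test compounds were dissolved in DMSO.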

SMILES | Activity [1] | LC50 [2] | MIC [3] | Activity [4] | Activity [5] | Activity [6] | Activity [7] | Activity [8]
C=C1C[C@@H](O)C=C(C)C2C1CC[C@@H](O)C2(C)C (stereo partly specified) [GODOTOL B] | < 10% | 540 µg/mL (≈ 2280 µM) | 500 µg/mL (≈ 2120 µM) | inactive | inactive | inactive | inactive | inactive
C=C1C(CC2C[C@H](O)C=C2C)C(C)(C)C[C@H]1O (stereo partly specified) [GODOTOL A] | < 10% | 290 µg/mL (≈ 1230 µM) | 250 µg/mL (≈ 1060 µM) | inactive | inactive | inactive | inactive | inactive

Source: ChEMBL document CHEMBL1148956, “New sesquiterpenes from Pluchea arabica” (J Nat Prod, 2004)
